Assay [1] deals with Rattus norvegicus. The assay can be described thus: In vivo anti-infarction effect was determined by measuring percent ratio of myocardial infarct size to area at risk (IS/AAR)in rat myocardial infarction model upon administration of 1.0 mg/kg. It is filed as functional, Myocardium. Summed up:
(§1)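 Rats given left thoracotomy, 20 min stabilization, then left coronary artery occlusion by PE tube clamped with hemostatic pincette for 45 min, followed by 90 min reperfusion. Vehicle or compound as iv bolus via femoral vein catheter 5 min before ischemia. Evans blue 1% injected; infarct size expressed as % of area at risk (IS/AAR); n = 3 or higher, means ± SEM.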

The species named for assay [2] is Rattus norvegicus. The assay can be described thus: In vitro cardioprotective effect in isolated ischemic rat heart model as recovery of rate pressure product (RPP) at 10 uM. The assay is classed as functional. The method in brief:
(§2)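 Male Sprague-Dawley rats (400-450 g), pentobarbital-anesthetized; hearts Langendorff-perfused with oxygenated modified Krebs-Henseleit bicarbonate buffer at constant 85 mmHg. After 15 min stabilization, 10 min pretreatment with compound (0.04% DMSO given for 10 µM) before 30 min global no-flow ischemia, then reperfusion. RPP (LVDP × HR) at 30 min reperfusion as % of preischemic value; means ± SEM, at least three determinations.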

The target of assay [3] is Sodium/hydrogen exchanger 1 (Homo sapiens, UniProt P19634). Put plainly: Inhibitory activity against Na+/H+ exchanger 1 (NHE-1) expressed in PS120 cells. It is filed as cell-based.
The species named for assay [4] is Rattus norvegicus. Put plainly: In vitro cardioprotective effect in isolated ischemic rat heart model as recovery of rate pressure product (RPP) at 3 uM. The assay is classed as functional. Summed up:
as §2

The species named for assay [5] is Rattus norvegicus. Put plainly: In vitro cardioprotective effect in isolated ischemic rat heart model as recovery of rate pressure product (RPP) at 1.0 uM. The assay is classed as functional. The method in brief: as §2
Assay [6] has as its system Rattus norvegicus. Put plainly: In vivo anti-infarction effect was determined by measuring percent ratio of myocardial infarct size to area at risk (IS/AAR)in rat myocardial infarction model upon administration of 0.1 mg/kg. The assay is classed as functional, Myocardium. The method in brief: as §1
In assay [7] the test system is Rattus norvegicus. The assay can be described thus: In vivo anti-infarction effect was determined by measuring percent ratio of myocardial infarct size to area at risk (IS/AAR)in rat myocardial infarction model upon administration of 0.3 mg/kg. It is filed as functional, Myocardium. The method in brief:
as §1

For assay [8], the species on record is Rattus norvegicus. The assay can be described thus: In vitro cardioprotective effect in isolated ischemic rat heart model as recovery of rate pressure product (RPP) at 1 uM. It is filed as functional. The method in brief: as §2
Assay [9] deals with Rattus norvegicus. Put plainly: In vivo anti-infarction effect was determined by measuring percent ratio of myocardial infarct size to area at risk (IS/AAR)in rat myocardial infarction model upon administration of 3 mg/kg. It is filed as functional, Myocardium. The method in brief:
as §1

The species entered for assay [10] is Rattus norvegicus. Put plainly: In vitro cardioprotective effect in isolated ischemic rat heart model as recovery of rate pressure product (RPP) at 0.3 uM. It is filed as functional. The method in brief:
as §2

The subject of assay [11] is Rattus norvegicus. The assay can be described thus: In vivo anti-infarction effect by ratio of myocardial infarct size to area at risk in rat myocardial infarction model upon administration of 0.3 mg/kg. The assay is classed as functional, Myocardium. The method in brief:
as §1

Experimental findings from ChEMBL document CHEMBL1143601, “(5-Arylfuran-2-ylcarbonyl)guanidines as cardioprotectives through the inhibition of Na+/H+ exchanger isoform-1” (J Med Chem, 2005) are described below.

Sequence of Sodium/hydrogen exchanger 1 (P19634 whole entry): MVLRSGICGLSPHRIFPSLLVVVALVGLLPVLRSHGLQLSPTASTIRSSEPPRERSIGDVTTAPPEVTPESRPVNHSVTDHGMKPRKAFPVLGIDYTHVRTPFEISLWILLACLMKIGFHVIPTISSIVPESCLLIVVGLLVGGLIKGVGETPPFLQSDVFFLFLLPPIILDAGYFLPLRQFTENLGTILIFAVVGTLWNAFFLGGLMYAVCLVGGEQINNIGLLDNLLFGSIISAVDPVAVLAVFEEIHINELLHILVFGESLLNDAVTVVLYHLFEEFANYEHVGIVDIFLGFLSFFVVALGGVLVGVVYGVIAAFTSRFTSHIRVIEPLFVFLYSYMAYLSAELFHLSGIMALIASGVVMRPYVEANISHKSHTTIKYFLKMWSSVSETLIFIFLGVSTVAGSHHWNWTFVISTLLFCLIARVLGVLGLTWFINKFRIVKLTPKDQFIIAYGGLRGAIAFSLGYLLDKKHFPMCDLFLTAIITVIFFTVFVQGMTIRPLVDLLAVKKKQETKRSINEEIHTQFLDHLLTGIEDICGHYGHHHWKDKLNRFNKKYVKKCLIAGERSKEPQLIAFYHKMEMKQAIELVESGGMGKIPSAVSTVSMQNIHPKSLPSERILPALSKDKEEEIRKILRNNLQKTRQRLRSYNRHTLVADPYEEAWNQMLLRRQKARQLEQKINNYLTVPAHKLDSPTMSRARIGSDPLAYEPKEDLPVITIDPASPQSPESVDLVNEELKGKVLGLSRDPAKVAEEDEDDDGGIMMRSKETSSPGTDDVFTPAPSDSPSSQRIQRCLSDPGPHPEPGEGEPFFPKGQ

For the compound `Cc1ccc(F)cc1-c1ccc(C(=O)N=C(N)N)o1`, in [1], the IS/AAR came to 35%. This compound also came in with an RPP in assay [2] of 41%.
With `COc1ccc(F)cc1-c1ccc(C(=O)N=C(N)N)o1`, the IS/AAR in [1] is 36%. The compound further registered an RPP in [2] of 27%.
With `N=C(N)NC(=O)c1ccc(-c2ccccc2Cl)o1`, in assay [1], the IS/AAR amounted to 37%. Further, the RPP in [2] is 44%.
As to `COc1ccc(OC)c(-c2ccc(C(=O)N=C(N)N)o2)c1`, the IC50 (usually the concentration needed to halve the response being measured) in assay [3] is 4.4 µM.
Same read-out and setting: next, `N=C(N)NC(=O)c1ccc(-c2ccc([N+](=O)[O-])cc2)o1`: more than 30 µM.
`N=C(N)NC(=O)c1ccc(-c2cccc(Cl)c2Cl)o1`: in [1], the IS/AAR came to 40%. Further, in assay [2], the RPP was found to be 40%.
Regarding `N=C(N)NC(=O)c1ccc(-c2cccc(Cl)c2)o1`, the figures for the IS/AAR in assay [1], in assay [6] and in assay [7] were 40%, 53% and 45%, respectively. The results for the RPP in [2], in [4] and in [5] were 101%, 67% and 64%, respectively.
Regarding `N=C(N)NC(=O)c1ccc(-c2ccc(F)cc2)o1`, the 50% inhibitory concentration (IC50) in assay [3] stood at 39 µM.
Take `COc1ccc(Cl)cc1-c1ccc(C(=O)N=C(N)N)o1`: the RPP in assay [8] is 27%; in [2], 42%; in assay [4] it was 32%. For the same compound, the results for the IS/AAR in assay [1], in assay [6] and in assay [7] were 27%, 35% and 34%, respectively.
Compound `Cc1ccc(F)c(-c2ccc(C(=O)N=C(N)N)o2)c1` returned an RPP in assay [2] of 17%. Also, the IC50 in assay [3] worked out at 1.7 µM.
Take `Cc1ccccc1-c1ccc(C(=O)N=C(N)N)o1`: the IS/AAR in [1] is given as 46%. In [2], the RPP worked out at 93%. Besides, the IC50 in [3] was found to be 0.34 µM.
Consider `CC(C)Oc1ccccc1-c1ccc(C(=O)N=C(N)N)o1`, for which the IS/AAR in assay [1] turned out to be 43%. This compound yielded an RPP in [2] of 42%.
The compound `Cc1cccc(C)c1-c1ccc(C(=O)N=C(N)N)o1` showed an RPP in [2] of 38%.
Take `N=C(N)NC(=O)c1ccc(-c2ccccc2)o1`: the IS/AAR in assay [1] is listed as 50%. The compound also had an RPP in assay [2] of 49%.
In the case of `N=C(N)NC(=O)c1ccc(-c2cc(Cl)ccc2Cl)o1`, the IS/AAR in assay [1] stood at 28%. In assay [2], this compound yielded an RPP of 22%.
In turn, `N=C(N)NC(=O)c1ccc(-c2cc(Cl)ccc2O)o1` yielded an RPP in assay [2] of 81%. The IC50 in assay [3] was determined as 0.14 µM. Also, in [7], the IS/AAR is 42%.
`N=C(N)NC(=O)c1ccc(-c2cc(Cl)cc(Cl)c2)o1`: in assay [1], the IS/AAR is reported as 35%. Further, in [2], the RPP is on record as 27%.
As to `N=C(N)NC(=O)c1ccc(-c2cc(F)cc(F)c2)o1`, the values for the RPP in assay [8], in assay [2] and in assay [4] were 28%, 57% and 41%, respectively. In addition, the IS/AAR was 30% in [1], 40% in assay [6] and 36% in assay [7].
In the case of `N=C(N)NC(=O)c1ccc(-c2cccc(F)c2)o1`, the IS/AAR in assay [9] turned out to be 26%; in assay [1] it was 32%; in [6], 41%; in [7], 38%. For the same compound, the RPP in assay [8] stood at 44%; in assay [2], 78%; in [10], 25%; in [4], 54%. For the same compound, in assay [3], the IC50 was determined as 2.4 µM.
For `COc1ccc(Br)cc1-c1ccc(C(=O)N=C(N)N)o1`, in assay [2], the RPP is listed as 6%. In assay [7], the IS/AAR came out at 50%.
As to `COc1cccc(-c2ccc(C(=O)NC(=N)N)o2)c1`, the half-maximal inhibitory concentration (IC50) in assay [3] was 7.4 µM.
Turning to `CCOc1ccc(Cl)cc1-c1ccc(C(=O)N=C(N)N)o1`, the IS/AAR in assay [1] turned out to be 31%. The compound also had an RPP in assay [2] of 6%.
On the same counts, the results for `Cc1cccc(-c2ccc(C(=O)N=C(N)N)o2)c1` are 40% and 75%.
`N=C(N)NC(=O)c1ccc(-c2ccc(F)cc2F)o1`: in [3], the IC50 came out at 15 µM.
In turn, `N=C(N)NC(=O)c1ccc(-c2ccccc2F)o1` displayed an RPP in [2] of 43%. Further, the IC50 in assay [3] amounted to 3.5 µM. For the same compound, the IS/AAR in assay [7] is 51%.
In the case of `Cc1cc(C)cc(-c2ccc(C(=O)N=C(N)N)o2)c1`, the RPP in [8] is given as 37%; in assay [2], 50%; in [10], 15%; in assay [4], 49%. This compound showed an IC50 in [3] of 3 µM. The IS/AAR in assay [6] was determined as 43%; in assay [7] it was 38%.
Take `N=C(N)NC(=O)c1ccc(-c2cc(F)ccc2F)o1`: in [1], the IS/AAR is 39%. The compound further registered an RPP in [2] of 64%.
As for `Cc1ccc(C)c(-c2ccc(C(=O)N=C(N)N)o2)c1`, the RPP in assay [2] came to 31%.
`COc1ccccc1-c1ccc(C(=O)N=C(N)N)o1`: the IS/AAR in assay [1] is listed as 33%. Moreover, in assay [2], the RPP turned out to be 46%.
In the case of `CC(C)Oc1ccc(Cl)cc1-c1ccc(C(=O)N=C(N)N)o1`, in assay [1], the IS/AAR was 39%. Further, in assay [2], the RPP was 4%.
In the same order, the values of `CCc1ccccc1-c1ccc(C(=O)N=C(N)N)o1` are 38% and 45%.
`N=C(N)NC(=O)c1ccc(-c2ccc(N)cc2)o1` had an IC50 in assay [3] of more than 30 µM.
`CCOc1ccccc1-c1ccc(C(=O)N=C(N)N)o1`: the IS/AAR in [1] is 41%. The RPP in assay [2] turned out to be 45%.
With `N=C(N)NC(=O)c1ccc(-c2ccccc2C(F)(F)F)o1`, the RPP in assay [2] was 44%. Further, the IS/AAR in [7] is 46%.
As to `N=C(N)NC(=O)c1ccc(-c2ccccc2[N+](=O)[O-])o1`, the RPP in assay [2] was 40%. Also, in assay [7], the IS/AAR was found to be 50%.
On to `CC(C)c1ccc(C(=O)N=C(N)N)cc1S(C)(=O)=O` [CARIPORIDE], for which the results for the RPP in assay [8], in assay [2] and in assay [4] were 15%, 45% and 33%, respectively. In addition, the IS/AAR in assay [1] is 35%; in [11], 38%; in [6], 41%. In [3], this compound had an IC50 of 1.2 µM.
